MrgX1 allo act = human MrgX1 positive allosteric modulation, primary screen; AID 588675; MrgX1-HEK293, Fluo-4 calcium flux, FDSS; stronger effect = higher value; B-score at 10 µM; actives 0.63% (n = 310,000);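 active = plate-corrected calcium response at least 3 library SD above typical, normal starting fluorescence, not activating the receptor alone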;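 note: compound read alongside a low EC10 to EC30 dose of BAM8-22 agonist; peak minus trough fluorescence over baseline measured at the second addition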
RGS4 block = inhibitors of human RGS4 | P49798 | HEK293 M3R/RGS4 inducible, Fluo-4 calcium flux; stronger effect = higher value; triggered by carbachol at its EC20 | B-score at 10 µM | actives 0.45% (n = 310,000);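 active = B-score, a plate-corrected calcium signal, over three deviations above library mean, with baseline fluorescence within five deviations of library mean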;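 note: RGS4 expression induced by doxycycline in cells with stable M3 receptor; B-score is computed from the integrated fluorescence ratio over baseline after carbachol; higher B-score means a larger calcium signal and so more RGS4 inhibition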
Target sequence (P49798 whole entry, looked up): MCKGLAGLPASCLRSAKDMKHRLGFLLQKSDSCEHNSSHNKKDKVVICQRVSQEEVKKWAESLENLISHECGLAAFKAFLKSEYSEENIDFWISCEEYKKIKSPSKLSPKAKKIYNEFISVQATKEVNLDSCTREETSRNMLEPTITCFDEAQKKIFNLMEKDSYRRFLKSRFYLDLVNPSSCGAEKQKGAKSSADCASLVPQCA
PHOSPHO1 block = PHOSPHO1 (human) inhibition | recombinant PHOSPHO1, absorbance phosphatase assay | inhibition, % at 13.3 µM | actives 1.1% (n = 290,000) | AID 1565; in the data active = inhibition above about 60%
Target sequence (Q8TCT1 whole entry, looked up): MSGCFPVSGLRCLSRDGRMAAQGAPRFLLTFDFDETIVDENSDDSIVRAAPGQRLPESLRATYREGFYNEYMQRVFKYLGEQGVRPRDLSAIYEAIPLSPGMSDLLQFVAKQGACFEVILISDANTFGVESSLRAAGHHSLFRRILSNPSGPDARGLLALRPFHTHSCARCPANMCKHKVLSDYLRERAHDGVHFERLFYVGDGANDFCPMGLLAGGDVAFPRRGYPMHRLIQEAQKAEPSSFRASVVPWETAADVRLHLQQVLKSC
MrgX1 agonist = human MrgX1 receptor agonism, primary screen; Q96LB2; MrgX1-HEK293 cells, Fluo-4 calcium fluorescence, agonist mode; stronger effect = higher value; B-score at 10 µM; actives 0.44% (n = 310,000); AID 588627;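 active = calcium response B-score plate-corrected fluorescence ratio at least 3 library SD, with starting fluorescence B-score inside 5 SD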
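Material – MrgX1-expressing HEK293 cells · Input – 15,000 cells seeded per well · Dosing – compound as first of three additions · Times – overnight seeding, then 1 h dark dye loading · Measured by – kinetic Fluo-4 NW fluorescence of intracellular calcium · Read-out – B-scored fluorescence response ratio · Benchmarks – positive and negative control wells on each plate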
RGS4 act = potentiators or activators of RGS4 | AID 463111 | HEK293 M3R/inducible RGS4, carbachol calcium flux Fluo4; stronger effect = lower value | actives 0.92% (n = 310,000) | B-score at 10 µM;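 active = B-score of the integrated calcium signal more than 4 SD below the library mean, with starting fluorescence not abnormally high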;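 note: negative B-score means reduced calcium response which marks RGS4 activation or potentiation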
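Material: M3R-expressing HEK293 line, RGS4 induced by doxycycline | Schedule: Overnight RGS4 induction, 30 min dye load 37 °C, 20 min compound RT | Measured by: Fluo4 fluorescence kinetic imaging of calcium | Read-out: Integrated calcium ratio converted to B score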
MrgX1 antag = antagonists of human MrgX1 receptor. MRGX1-HEK293 calcium flux, Fluo-4, BAM8-22 antagonism; stronger effect = lower value. B-score at 10 µM. actives 1.3% (n = 310,000). AID 588676;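 active = calcium-response B-score plate-corrected more than 3 library SD below zero, starting fluorescence within 5 deviations, no agonist response on first addition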;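 note: peak minus trough fluorescence over baseline after final BAM8-22 challenge near maximal dose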
RGS4 block valid = RGS4 inhibitor validation; shares compounds with RGS4 block; HEK293 M3R/RGS4, carbachol calcium Fluo-4 fluorescence; carbachol added at its EC20; 0 = buffer wells, 100 = carbachol control; calcium response, % at 10 µM; actives 65% (n = 1,700); AID 492999;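 active = duplicate-averaged calcium response above the buffer-only control mean plus 5 SD of those controls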;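 note: integrated fluorescence ratio F max minus min over baseline F0; higher response in RGS4-induced cells means RGS4 inhibition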
M3R Ca ctr = counter-screen for RGS4 inhibitors: effect in non-induced cells; HEK293 M3R non-induced, carbachol calcium Fluo-4; submaximal (EC20) carbachol stimulus; buffer wells 0%, carbachol control wells 100%; actives 20% (n = 1,900); activity (percent), % at 10 µM; shares compounds with RGS4 block; call rule not given here;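 note: RGS4 induction absent so cells express M3R without RGS4; higher means more calcium signal and flags a non-specific hit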
RGS4 inh ctr2 = signal in non-induced cells without carbachol, RGS4 inhibitor counter-screen. calcium response (agonist-mode artifact), % at 10 µM. shares compounds with RGS4 block. actives 22% (n = 1,900). HEK293 M3R/RGS4 non-induced, Fluo-4 calcium, no carbachol; normalised: buffer wells 0%, carbachol wells 100%;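 active = duplicate-averaged calcium rise in uninduced cells above buffer wells' mean plus 5 SD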
* marks the source's active call; other numbers are inactive results; i = inactive; . = no result shown. Compounds with a hit are over-represented: about 4.5% of the library has one in this group of screens.

SMILES	MrgX1 allo act	RGS4 block	PHOSPHO1 block	MrgX1 agonist	RGS4 act	MrgX1 antag	RGS4 block valid	M3R Ca ctr	RGS4 inh ctr2
CC1=NOC(=O)/C1=C/c1ccc(O)c(Br)c1	i	9.1*	20	38*	i	i	30%*	i	68%*
O=C(CSc1nc2ccccc2c(=O)n1-c1ccccc1)NCC1CCCO1 (stereo not drawn)	i	i	-10	i	i	i	.	.	.
COc1ccc(C(=O)N2CCC(n3nccc3NC(=O)C3CC3)CC2)c(OC)c1OC	i	i	20	i	i	i	.	.	.
CSc1ccccc1NC(=O)CN(C)C(=O)Cn1c(=O)oc2ccccc21	i	i	.	i	i	i	.	.	.
CSc1nc(-c2ccccc2)nn1C(=O)c1ccco1	i	i	-13	i	i	i	i	i	i
CCOc1ccc(CNC(=O)CS(=O)(=O)Cc2nc(-c3ccc(OC)cc3)oc2C)cc1	i	i	23	i	i	i	.	.	.
COc1ccc(/C=C\C(=O)c2c(O)ccc3c(C)cc(=O)oc23)cc1OC	i	6.7*	-11	i	i	i	8.0%*	i	i
COc1ccc(NS(=O)(=O)c2ccc(Cl)c(N)c2)cc1Br	i	8.6*	20	i	i	i	15%*	32%*	i
O=C(CCN1C(=O)C2C3C=CC(C4CC34)C2C1=O)Oc1ccccc1 (stereo not drawn)	i	i	20	i	i	i	.	.	.
COCCN(C(=O)CSc1nnc(C)n1-c1ccccc1)c1c(N)n(Cc2ccccc2)c(=O)[nH]c1=O	i	i	-2	i	i	i	.	.	.
O=C(c1cc(-c2ccccc2)n[nH]1)N1CCc2c([nH]c3ccccc23)C1c1ccccn1 (stereo not drawn)	i	7.3*	40	i	i	i	27%*	30%*	i
Nc1nc(-c2ccccc2)cc(C(F)(F)F)n1	i	i	-17	i	i	i	.	.	.
Cc1ccc(-c2csc(=Nc3cccnc3)n2CCCN2CCCC2=O)cc1C	i	i	-5	i	i	i	.	.	.
CCCCn1c(=O)[nH]c(=O)c2c1nc(CN1C(=O)c3ccccc3S1(=O)=O)n2CCC	i	i	8	i	i	i	.	.	.
CCOc1ccc(C(=O)Nc2ccc(NC(=O)c3ccccc3)cc2)cc1Br	i	i	-8	i	i	i	.	.	.
CSc1nc(N(CCO)CCO)c2sc3nc(-c4ccco4)c4c(c3c2n1)CCC4	.	i	79*	.	i	.	i	i	i
CCOc1ccc(/C=N/NC(=O)CNC(=O)c2ccc(S(=O)(=O)N3CCOCC3)cc2)cc1	i	i	30	i	i	i	.	.	.
CC(=O)C1=C(C)OC(N)=C(C#N)C1c1cc2cc(C)c(C)cc2nc1Cl (stereo not drawn)	i	15*	6	i	i	i	5.0%*	i	i
CCOc1ccc(-c2noc(CCCC(=O)NC3CCCCC3)n2)cc1OC	i	i	27	i	i	i	.	.	.
NNc1nc(Nc2ccccc2)nc(N2CCCCC2)n1	i	i	12	i	i	i	i	i	i
S=c1[nH]nc(-c2ccncc2)n1/N=C/c1cn(-c2ccccc2)nc1-c1ccc(Cl)cc1	i	i	-154	i	i	i	i	i	i
O=C(c1ccco1)N(Cc1ccc([N+](=O)[O-])cc1)c1ccc(Cl)cc1	i	i	-5	i	i	i	.	.	.
COc1ccc(C(=O)/C(=C\c2ccco2)N2C=CC=CC2=C(C#N)C#N)cc1	i	25*	46	i	i	i	37%*	i	20%*
COCCNC(=S)N(CCc1c(C)[nH]c2ccc(Cl)cc12)Cc1cccs1	i	5*	33	i	i	i	6.0%*	i	i
CCOC(=O)C1=C(COC(=O)/C=C/c2cc(OC)c(OC)c(OC)c2)NC(=O)NC1C (stereo not drawn)	i	i	35	i	i	i	.	.	.
SMILES	MrgX1 allo act	RGS4 block	PHOSPHO1 block	MrgX1 agonist	RGS4 act	MrgX1 antag	RGS4 block valid	M3R Ca ctr	RGS4 inh ctr2
O=C1Nc2ccc([N+](=O)[O-])cc2OC1CCN1CCN(Cc2ccc3c(c2)OCO3)CC1 (stereo not drawn)	i	i	6	i	i	i	.	.	.
COc1ccc2o/c(=N\O)c(C(=O)Nc3ccc(C)cc3)cc2c1	.	12*	56	.	i	.	14%*	i	i
CC(=C/c1ccccc1)/C=N/n1c(-c2ccncc2)n[nH]c1=S	i	5.1*	56	i	i	i	16%*	i	i
O=C(COC(=O)COc1cccc(C(F)(F)F)c1)NC1CCS(=O)(=O)C1 (stereo not drawn)	i	i	.	i	i	i	.	.	.
COc1ccc(NC(=O)c2c(NC(=O)CCC(=O)O)sc3c2CCCCC3)cc1	i	i	-76	i	i	i	i	i	i
CCOc1cc(CN2CCCCC2)ccc1OC	i	i	-2	i	i	i	.	.	.
O=C(Nc1nc2ccccc2[nH]1)c1ccc(Cl)cc1	i	i	43	i	i	i	.	.	.
CCc1cc2c(NCC3CCCO3)ncnc2s1 (stereo not drawn)	i	i	-2	i	i	i	.	.	.
COc1cc(/C=C2\C(=O)ON=C2c2ccccc2)cc(Cl)c1O	i	13*	18	90*	-7.9*	i	40%*	i	253%*
CCOc1ccc(-c2nc(C#N)c(NCc3ccco3)o2)cc1	i	i	25	i	i	i	.	.	.
Cc1ccc(NC(=O)C2=C(c3ccccc3)S(=O)(=O)CCS2(=O)=O)cc1	i	15*	28	i	i	i	28%*	i	16%*
COC(=O)c1ccc(CSc2nc3c(cnn3-c3ccc(C)cc3)c(=O)[nH]2)o1	i	i	-14	i	i	i	.	.	.

Assay outcomes as filed in PubChem BioAssay.
